Laboratory results from ChEMBL document CHEMBL3232893, “Design of antiviral stapled peptides containing a biphenyl cross-linker” (Bioorg Med Chem Lett, 2014).

Key:
[1] = system: Human immunodeficiency virus 1; assay: Antiviral activity against HIV-1 pseudotyped virus expressing HIV-1 isolate A envelope QH343.21M.ENV.A10 assessed as reduction of luciferase production after 3 days by single-cycle neutralization assay; format: functional, organism-based; conditions: Human immunodeficiency virus 1, 72 h
Method in brief: (§1)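 Single-cycle assay using pseudoviruses carrying Env from primary HIV-1 isolates of subtypes A, A/D, A/G, B, C and D reference viruses. Read-out is luciferase production, and IC50 is determined.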

[2] = system: Human immunodeficiency virus 1; assay: Antiviral activity against HIV-1 pseudotyped virus expressing HIV-1 isolate D envelope QD435.100M.ENV.E1 assessed as reduction of luciferase production after 3 days by single-cycle neutralization assay; format: functional, organism-based; conditions: Human immunodeficiency virus 1, 72 h; method in brief: as §1
[3] = Binding affinity to HIV-1 Yu2 full-length gp120 by surface plasmon resonance analysis; set-up: species or system Human immunodeficiency virus type 1 (isolate YU2)
Method in brief: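 Gp120 binding was measured by SPR. Sensorgrams were fitted to a 1:1 Langmuir model to give ka and kd, and Kd was calculated from these rate constants.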

[4] = Cytotoxicity against human TZM-bl cells after 3 days by XTT assay; format: cell-based
[5] = system: Human immunodeficiency virus 1; assay: Antiviral activity against HIV-1 pseudotyped virus expressing HIV-1 isolate C envelope Du156, clone 12 (SVPC3) assessed as reduction of luciferase production after 3 days by single-cycle neutralization assay; format: functional, organism-based; conditions: Human immunodeficiency virus 1, 72 h; method in brief: as §1
[6] = Cytotoxicity against human MT2 cells after 4 days by XTT assay; format: cell-based
[7] = system: Human immunodeficiency virus 1; assay: Antiviral activity against HIV-1 pseudotyped virus expressing HIV-1 isolate B envelope pREJO4541 clone 67 (SVPB16) assessed as reduction of luciferase production after 3 days by single-cycle neutralization assay; format: functional, organism-based; conditions: Human immunodeficiency virus 1, 72 h; method in brief: as §1
[8] = system: Human immunodeficiency virus 1; assay: Antiviral activity against HIV-1 pseudotyped virus expressing HIV-1 isolate D envelope QD435.100M.ENV.B5 assessed as reduction of luciferase production after 3 days by single-cycle neutralization assay; format: functional, organism-based; conditions: Human immunodeficiency virus 1, 72 h; method in brief: as §1
[9] = Binding affinity to HIV-1 capsid protein C-terminal domain M184A/W185A mutant at 20 uM by isothermal titration calorimetric analysis; set-up: species or system Human immunodeficiency virus 1
Method in brief: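 ITC: 625 μM CTD M184A/W185A mutant titrated in 10 μL aliquots into 20 μM peptide in the cell. The integrated binding isotherm was fitted to a single-site binding equation to give Kd.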

[10] = system: Human immunodeficiency virus 1; assay: Antiviral activity against HIV-1 pseudotyped virus expressing HIV-1 isolate B envelope SC422661, clone B (SVPB8) assessed as reduction of luciferase production after 3 days by single-cycle neutralization assay; format: functional, organism-based; conditions: Human immunodeficiency virus 1, 72 h; method in brief: as §1
[11] = system: Human immunodeficiency virus 1; assay: Antiviral activity against HIV-1 pseudotyped virus expressing HIV-1 isolate D envelope QA013.70I.ENV.M12 assessed as reduction of luciferase production after 3 days by single-cycle neutralization assay; format: functional, organism-based; conditions: Human immunodeficiency virus 1, 72 h; method in brief: as §1
[12] = system: Human immunodeficiency virus 1; assay: Antiviral activity against HIV-1 pseudotyped virus expressing HIV-1 isolate AD envelope QA790.204I.ENV.E2 assessed as reduction of luciferase production after 3 days by single-cycle neutralization assay; format: functional, organism-based; conditions: Human immunodeficiency virus 1, 72 h; method in brief: as §1
[13] = system: Human immunodeficiency virus 1; assay: Antiviral activity against HIV-1 pseudotyped virus expressing HIV-1 isolate AG envelope CRF02_AG (clone 263) assessed as reduction of luciferase production after 3 days by single-cycle neutralization assay; format: functional, organism-based; conditions: Human immunodeficiency virus 1, 72 h; method in brief: as §1
[14] = system: Human immunodeficiency virus 1; assay: Antiviral activity against HIV-1 3B infected in human MT-2 cells assessed as reduction in p24 antigen level incubated for overnight measured on fourth day post infection by multi-cycle infection assay based sandwich ELISA; format: functional, organism-based; conditions: Human immunodeficiency virus 1, 3B, MT2
Method in brief: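 Multi-cycle infection in MT-2 cells; read-out is reduction of p24 levels. IC50 derived from dose-response.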

[15] = system: Human immunodeficiency virus 1; assay: Antiviral activity against HIV-1 pseudotyped virus expressing HIV-1 isolate B envelope PVO, clone 4 (SVPB11) assessed as reduction of luciferase production after 3 days by single-cycle neutralization assay; format: functional, organism-based; conditions: Human immunodeficiency virus 1, 72 h; method in brief: as §1
[16] = system: Human immunodeficiency virus 1; assay: Antiviral activity against HIV-1 pseudotyped virus expressing HIV-1 isolate AD envelope QA790.204I.ENV.A4 assessed as reduction of luciferase production after 3 days by single-cycle neutralization assay; format: functional, organism-based; conditions: Human immunodeficiency virus 1, 72 h; method in brief: as §1
[17] = system: Human immunodeficiency virus 1; assay: Antiviral activity against HIV-1 pseudotyped virus expressing HIV-1 isolate C envelope HIV-26191-2, clone 48 assessed as reduction of luciferase production after 3 days by single-cycle neutralization assay; format: functional, organism-based; conditions: Human immunodeficiency virus 1, 72 h; method in brief: as §1
[18] = system: Human immunodeficiency virus 1; assay: Antiviral activity against HIV-1 pseudotyped virus expressing HIV-1 isolate C envelope ZM233M.PB6, SVPC9 assessed as reduction of luciferase production after 3 days by single-cycle neutralization assay; format: functional, organism-based; conditions: Human immunodeficiency virus 1, 72 h; method in brief: as §1
[19] = system: Human immunodeficiency virus 1; assay: Antiviral activity against HIV-1 pseudotyped virus expressing HIV-1 isolate B envelope pCAAN5342 clone A2 (SVPB19) assessed as reduction of luciferase production after 3 days by single-cycle neutralization assay; format: functional, organism-based; conditions: Human immunodeficiency virus 1, 72 h; method in brief: as §1
[20] = system: Human immunodeficiency virus 1; assay: Antiviral activity against HIV-1 pseudotyped virus expressing HIV-1 isolate AG envelope CRF02_AG (clone 211) assessed as reduction of luciferase production after 3 days by single-cycle neutralization assay; format: functional, organism-based; conditions: Human immunodeficiency virus 1, 72 h; method in brief: as §1
[21] = system: Human immunodeficiency virus 1; assay: Antiviral activity against HIV-1 pseudotyped virus expressing HIV-1 isolate D envelope QD435.100M.ENV.A4 assessed as reduction of luciferase production after 3 days by single-cycle neutralization assay; format: functional, organism-based; conditions: Human immunodeficiency virus 1, 72 h; method in brief: as §1
[22] = system: Human immunodeficiency virus 1; assay: Antiviral activity against HIV-1 pseudotyped virus expressing HIV-1 isolate A envelope QF495.23M.ENV.B2 assessed as reduction of luciferase production after 3 days by single-cycle neutralization assay; format: functional, organism-based; conditions: Human immunodeficiency virus 1, 72 h; method in brief: as §1
[23] = system: Human immunodeficiency virus 1; assay: Antiviral activity against HIV-1 pseudotyped virus expressing HIV-1 isolate A envelope QB726.70M.ENV.B3 assessed as reduction of luciferase production after 3 days by single-cycle neutralization assay; format: functional, organism-based; conditions: Human immunodeficiency virus 1, 72 h; method in brief: as §1
[24] = system: Human immunodeficiency virus 1; assay: Antiviral activity against HIV-1 pseudotyped virus expressing HIV-1 isolate A envelope QF495.23M.ENV.A3 assessed as reduction of luciferase production after 3 days by single-cycle neutralization assay; format: functional, organism-based; conditions: Human immunodeficiency virus 1, 72 h; method in brief: as §1
[25] = system: Human immunodeficiency virus 1; assay: Antiviral activity against HIV-1 pseudotyped virus expressing HIV-1 isolate C envelope ZM135M.PL10a, SVPC15 assessed as reduction of luciferase production after 3 days by single-cycle neutralization assay; format: functional, organism-based; conditions: Human immunodeficiency virus 1, 72 h; method in brief: as §1
[26] = system: Human immunodeficiency virus 1; assay: Antiviral activity against HIV-1 pseudotyped virus expressing HIV-1 isolate B envelope pRHPA4259 clone 7 (SVPB14) assessed as reduction of luciferase production after 3 days by single-cycle neutralization assay; format: functional, organism-based; conditions: Human immunodeficiency virus 1, 72 h; method in brief: as §1
[27] = system: Human immunodeficiency virus 1; assay: Antiviral activity against HIV-1 pseudotyped virus expressing HIV-1 isolate D envelope QA465.59M.ENV.A1 assessed as reduction of luciferase production after 3 days by single-cycle neutralization assay; format: functional, organism-based; conditions: Human immunodeficiency virus 1, 72 h; method in brief: as §1
[28] = system: Human immunodeficiency virus 1; assay: Antiviral activity against HIV-1 NL4-3-HXB2 pseudovirus co-transfected with luciferase gene infected in human TZM-bl cells assessed as reduction of luciferase production after 3 days by single-cycle neutralization assay; format: functional, organism-based; conditions: Human immunodeficiency virus 1, NL4-3-HXB2, TZM-bl, 72 h
Method in brief: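 Single-cycle neutralization in TZM-bl cells; read-out is reduction of luciferase production. IC50 derived from dose-response.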

[29] = system: Human immunodeficiency virus 1; assay: Antiviral activity against HIV-1 pseudotyped virus expressing HIV-1 isolate C envelope HIV-25925-2, clone 22 assessed as reduction of luciferase production after 3 days by single-cycle neutralization assay; format: functional, organism-based; conditions: Human immunodeficiency virus 1, 72 h; method in brief: as §1
[30] = system: Human immunodeficiency virus 1; assay: Antiviral activity against HIV-1 pseudotyped virus expressing HIV-1 isolate D envelope QA465.59M.ENV.D1 assessed as reduction of luciferase production after 3 days by single-cycle neutralization assay; format: functional, organism-based; conditions: Human immunodeficiency virus 1, 72 h; method in brief: as §1
[31] = Drug uptake in human HEK293T cells assessed as increase in fluorescence at 5 uM after 2 hrs by confocal microscopy; format: ADME, cell-based; conditions: hek-293t
Method in brief: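 HEK293T cells were incubated with 5 μM FITC-labeled peptide at 37°C for 2 h. Intracellular fluorescence was imaged by confocal microscopy, with DIC images alongside.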

SMILES: CC[C@H](C)[C@H](NC(C)=O)C(=O)N[C@@H](CO)C(=O)N[C@@H](Cc1ccccc1)C(=O)N[C@@H]1CSCc2ccc(cc2)-c2ccc(cc2)CSC[C@@H](C(=O)N[C@@H](CCC(=O)O)C(=O)N[C@@H](CO)C(=O)NCC(=O)N[C@@H](CO)C(N)=O)NC(=O)[C@H](Cc2ccc(O)cc2)NC(=O)[C@H](Cc2ccc(O)cc2)NC(=O)[C@H](CC(=O)O)NC(=O)[C@H](CC(C)C)NC(=O)[C@H](CC(C)C)NC(=O)[C@H](CCC(=O)O)NC1=O
- IC50 [1]: 15.4 µM
- IC50 [2]: 15.4 µM
- Kd [3]: 7.4 µM
- CC50 at 72 h [4]: > 103 µM
- IC50 [5]: 17.9 µM
- CC50 at 96 h [6]: > 103 µM
- IC50 [7]: 3.4 µM
- IC50 [8]: 15.4 µM
- Kd [9]: 17.5 µM
- IC50 [10]: 3.7 µM
- IC50 [11]: 15.4 µM
- IC50 [12]: 7.7 µM
- IC50 [13]: 4.4 µM
- IC50 [14]: 2.8 µM
- IC50 [15]: 3.5 µM
- IC50 [16]: 7 µM
- IC50 [17]: 6.3 µM
- IC50 [18]: 3.6 µM
- IC50 [19]: 4.6 µM
- IC50 [20]: 4 µM
- IC50 [21]: 1 µM
- IC50 [22]: 10 µM
- IC50 [23]: 15.4 µM
- IC50 [24]: 1.4 µM
- IC50 [25]: 1 µM
- IC50 [26]: 1.6 µM
- IC50 [27]: 15.4 µM
- IC50 [28]: 1.9 µM
- IC50 [29]: 1.1 µM
- IC50 [30]: 7.7 µM

SMILES: CC[C@H](C)[C@H](NC(C)=O)C(=O)N[C@@H](CO)C(=O)N[C@@H](Cc1ccccc1)C(=O)N[C@@H]1CSCc2ccc(cc2)-c2ccc(cc2)CSC[C@@H](C(=O)N[C@@H](CCC(=O)O)C(=O)N[C@@H](CO)C(=O)NCC(=O)N[C@@H](CO)C(N)=O)NC(=O)[C@H](C)NC(=O)[C@H](Cc2ccc(O)cc2)NC(=O)[C@H](CC(=O)O)NC(=O)[C@H](CC(C)C)NC(=O)[C@H](CC(C)C)NC(=O)[C@H](CCC(=O)O)NC1=O
- CC50 at 72 h [4]: > 107 µM
- CC50 at 96 h [6]: > 107 µM
- IC50 [14]: 14 µM
- IC50 [28]: 17.3 µM

SMILES: CC[C@H](C)[C@H](NC(=S)Nc1ccc(-c2c3ccc(=O)cc-3oc3cc(O)ccc23)c(C(=O)O)c1)C(=O)N[C@@H](CO)C(=O)N[C@@H](Cc1ccccc1)C(=O)N[C@@H]1CSCc2ccc(cc2)-c2ccc(cc2)CSC[C@@H](C(=O)N[C@@H](CCC(=O)O)C(=O)N[C@@H](CO)C(=O)NCC(=O)N[C@@H](CO)C(=O)O)NC(=O)[C@H](Cc2ccc(O)cc2)NC(=O)[C@H](Cc2ccc(O)cc2)NC(=O)[C@H](CC(=O)O)NC(=O)[C@H](CC(C)C)NC(=O)[C@H](CC(C)C)NC(=O)[C@H](CCC(=O)O)NC1=O
- Drug uptake [31]: Active

SMILES: CC[C@H](C)[C@H](NC(C)=O)C(=O)N[C@@H](CO)C(=O)N[C@@H](Cc1ccccc1)C(=O)N[C@@H]1CSCc2ccc(cc2)-c2ccc(cc2)CSC[C@@H](C(=O)N[C@@H](CCC(=O)O)C(=O)N[C@@H](CO)C(=O)NCC(=O)N[C@@H](CO)C(N)=O)NC(=O)[C@H](Cc2ccc(O)cc2)NC(=O)[C@H](Cc2ccc(O)cc2)NC(=O)[C@H](CC(=O)O)NC(=O)[C@H](C)NC(=O)[C@H](CC(C)C)NC(=O)[C@H](CCC(=O)O)NC1=O
- CC50 at 72 h [4]: > 52 µM
- CC50 at 96 h [6]: 26 µM
- IC50 [14]: 4.1 µM
- IC50 [28]: 1.4 µM
